Source: ChEMBL document CHEMBL4480370, “Synthesis and preliminary evaluation of the anti-cancer activity on A549 lung cancer cells of a series of unsaturated disulfides” (2019)
The source made the active and inactive calls. No cut-off for these calls is given here.

How the values were obtained:
[1] = test system: A549; assay: Cytotoxicity against human A549 cells assessed as reduction in cell viability at 500 uM after 24 hrs by CellTiter-Glo luminescent assay; format: functional, cell-based
Procedure, shortened: (§1)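 A549 cells kept in RPMI 1640 with 10% fetal bovine serum and 100 units per ml penicillin–streptomycin. Each molecule was applied at 50, 100, 250 and 500 μM, with viability read at 24 or 48 h by CellTiter-Glo luminescence. Values are expressed relative to untreated control (C), as the mean of three repeats with relative standard deviation.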

[2] = test system: A549; assay: Cytotoxicity against human A549 cells assessed as reduction in cell viability at 500 uM after 48 hrs by CellTiter-Glo luminescent assay relative to control; format: functional; procedure, shortened: as §1
[3] = test system: A549; assay: Cytotoxicity against human A549 cells assessed as reduction in cell viability after 24 hrs by CellTiter-Glo luminescent assay; format: functional, cell-based; procedure, shortened: as §1
[4] = test system: A549; assay: Cytotoxicity against human A549 cells assessed as reduction in cell viability after 48 hrs by CellTiter-Glo luminescent assay; format: functional, cell-based; procedure, shortened: as §1
[5] = test system: A549; assay: Cytotoxicity against human A549 cells assessed as reduction in cell viability at 250 uM after 48 hrs by CellTiter-Glo luminescent assay; format: functional, cell-based; procedure, shortened: as §1
[6] = test system: A549; assay: Cytotoxicity against human A549 cells assessed as reduction in cell viability at 50 uM after 48 hrs by CellTiter-Glo luminescent assay relative to control; format: functional; procedure, shortened: as §1
[7] = test system: A549; assay: Cytotoxicity against human A549 cells assessed as reduction in cell viability at 50 to 500 uM by CellTiter-Glo luminescent assay; format: functional, cell-based; conditions: TDE = time-dependent effect; procedure, shortened: as §1
[8] = test system: A549; assay: Cytotoxicity against human A549 cells assessed as reduction in cell viability at 50 to 500 uM after 24 hrs by CellTiter-Glo luminescent assay; format: functional, cell-based; procedure, shortened: as §1
[9] = test system: A549; assay: Cytotoxicity against human A549 cells assessed as reduction in cell viability at 100 to 250 uM after 48 hrs by CellTiter-Glo luminescent assay; format: functional, cell-based; procedure, shortened: as §1

With CCC/C=C/CSSC/C=C/CCC the Activity [1] was “Active”.

For C=CCCSSCCC=C, the Activity [2] was 100%, the Activity [3] was “Dose-dependent effect” and the Activity [4] was “Dose-dependent effect”. The Activity [5] was “Active”, the Activity [6] was 68% and the Activity [7] was “Tde”.

C=CCSSCC=C [DIALLYLDISULFIDE] was tested, and the Activity [2] was 65%, the Activity [3] was “Dose-dependent effect” and the Activity [6] was 54%. The Activity [7] was “Tde”.

With CCCC=CCSSCC=CCCC (mixture of isomers) the Activity [1] was “Active”.

For C=CCCCCSSCCCCC=C, the Activity [8] was “inactive”.

C/C=C/CSSC/C=C/C was tested, and the Activity [2] was 84%, the Activity [9] was “Active” and the Activity [3] was “Dose-dependent effect”. The Activity [6] was 70% and the Activity [7] was “Tde”.
